Our source for the Activity, inhibition and IC50 values is ChEMBL document CHEMBL5705899 (Biochem J, 2014).

Assay [1] has as its target Serine/threonine-protein kinase TBK1 (Homo sapiens) (UniProt Q9UHD2). Description: Inhibition of recombinant human N-terminal GST-tagged TBK1 (1 to 729 residues) expressed in baculovirus infected Sf21 cells assessed as remaining activity at 1 uM using KKKKERLLDDRHDSGLDSMKDEE as substrate incubated for 30 mins in presence of [gamma-33P]ATP by filter binding method relative to control.

For assay [2], the target named is Insulin receptor-related protein (Homo sapiens) (UniProt P14616). Description: Inhibition of recombinant human N-terminal His6-tagged IRR (944 to 1236 residues) expressed in baculovirus infected Sf21 cells assessed as remaining activity at 1 uM using MBP as substrate incubated for 30 mins in presence of [gamma-33P]ATP by filter binding method relative to control.

The target of assay [3] is Ephrin type-B receptor 3 (Homo sapiens) (UniProt P54753). Description: Inhibition of recombinant human N-terminal His6-tagged EPHB3 (561 to 998 residues) expressed in Escherichia coli assessed as remaining activity at 1 uM using Poly(Glu, Tyr) as substrate incubated for 30 mins in presence of [gamma-33P]ATP by filter binding method relative to control.
The target of assay [4] is Discoidin domain-containing receptor 2 (Homo sapiens) (UniProt Q16832). Description: Inhibition of recombinant human N-terminal GST-tagged DDR2 (467 to 854 residues) expressed in baculovirus infected Sf21 cells assessed as remaining activity at 1 uM using KKSRGDYMTMQIG as substrate incubated for 30 mins in presence of [gamma-33P]ATP by filter binding method relative to control.
Discoidin domain-containing receptor 2 (Homo sapiens), sequence (Q16832 whole entry, the tested form may be a part): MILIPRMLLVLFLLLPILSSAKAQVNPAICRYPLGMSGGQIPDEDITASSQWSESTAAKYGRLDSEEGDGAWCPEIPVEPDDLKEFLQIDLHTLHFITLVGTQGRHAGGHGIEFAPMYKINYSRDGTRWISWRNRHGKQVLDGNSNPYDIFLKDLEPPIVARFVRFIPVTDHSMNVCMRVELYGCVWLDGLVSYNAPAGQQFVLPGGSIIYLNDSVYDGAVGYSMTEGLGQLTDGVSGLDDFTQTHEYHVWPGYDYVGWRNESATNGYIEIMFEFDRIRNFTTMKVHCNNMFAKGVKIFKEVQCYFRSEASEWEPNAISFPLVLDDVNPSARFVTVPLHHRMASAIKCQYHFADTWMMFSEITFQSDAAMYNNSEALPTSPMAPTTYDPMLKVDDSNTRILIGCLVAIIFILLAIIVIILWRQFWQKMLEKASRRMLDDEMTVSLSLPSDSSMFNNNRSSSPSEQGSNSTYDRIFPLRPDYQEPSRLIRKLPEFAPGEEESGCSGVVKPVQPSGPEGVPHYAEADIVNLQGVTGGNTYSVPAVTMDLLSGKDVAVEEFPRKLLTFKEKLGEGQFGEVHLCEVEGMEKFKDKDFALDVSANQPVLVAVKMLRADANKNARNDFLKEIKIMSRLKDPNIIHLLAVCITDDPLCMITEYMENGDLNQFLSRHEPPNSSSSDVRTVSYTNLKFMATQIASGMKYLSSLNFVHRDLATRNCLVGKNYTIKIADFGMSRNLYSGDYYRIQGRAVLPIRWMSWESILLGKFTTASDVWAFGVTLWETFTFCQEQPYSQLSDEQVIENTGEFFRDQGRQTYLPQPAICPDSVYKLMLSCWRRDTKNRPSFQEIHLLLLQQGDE

Assay [5] addresses Serine/threonine-protein kinase SIK2 (Homo sapiens) (UniProt Q9H0K1). Description: Inhibition of recombinant human N-terminal GST and HA-tagged SIK2 (2 to 926 residues) expressed in baculovirus infected Sf21 cells assessed as remaining activity at 1 uM using ALNRTSSDSALHRRR as substrate incubated for 30 mins in presence of [gamma-33P]ATP by filter binding method relative to control.

Assay [6] concerns the target Homeodomain-interacting protein kinase 2 (Homo sapiens) (UniProt Q9H2X6). Description: Inhibition of recombinant human N-terminal GST-tagged HIPK2 (165 to 564 residues) expressed in Escherichia coli assessed as remaining activity at 1 uM using MBP as substrate incubated for 30 mins in presence of [gamma-33P]ATP by filter binding method relative to control.
Assay [7] has as its target Ephrin type-B receptor 4 (Homo sapiens) (UniProt P54760). Description: Inhibition of human EPHB4 at 1 uM using polyEY as substrate in presence of 33P-ATP by ProQinase assay.
Assay [8] deals with Protein kinase C delta type (Homo sapiens) (UniProt Q05655). Description: Inhibition of human PKCdelta at 1 uM using 3xChocktide-PKC as substrate in presence of 33P-ATP by ProQinase assay.
Protein kinase C delta type (Homo sapiens), sequence (Q05655 whole entry, looked up): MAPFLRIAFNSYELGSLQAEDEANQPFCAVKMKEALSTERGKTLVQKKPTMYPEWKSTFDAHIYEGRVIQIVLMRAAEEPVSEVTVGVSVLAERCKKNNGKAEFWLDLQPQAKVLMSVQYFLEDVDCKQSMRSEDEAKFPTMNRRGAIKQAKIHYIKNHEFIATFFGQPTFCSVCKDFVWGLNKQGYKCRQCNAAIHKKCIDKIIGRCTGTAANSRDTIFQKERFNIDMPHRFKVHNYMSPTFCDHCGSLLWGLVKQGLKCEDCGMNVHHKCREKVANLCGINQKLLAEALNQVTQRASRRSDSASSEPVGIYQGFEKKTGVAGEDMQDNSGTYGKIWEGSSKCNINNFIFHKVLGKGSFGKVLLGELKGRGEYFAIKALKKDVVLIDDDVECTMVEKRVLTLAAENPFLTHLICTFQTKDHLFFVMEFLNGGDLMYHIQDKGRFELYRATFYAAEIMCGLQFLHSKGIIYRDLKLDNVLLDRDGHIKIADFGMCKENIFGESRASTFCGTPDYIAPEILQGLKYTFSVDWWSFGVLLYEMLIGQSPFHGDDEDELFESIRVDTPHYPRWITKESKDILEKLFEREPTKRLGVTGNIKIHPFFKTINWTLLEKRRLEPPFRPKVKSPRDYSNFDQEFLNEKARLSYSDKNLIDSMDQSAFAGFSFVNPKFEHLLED
Assay [9] has as its target Protein kinase C gamma type (Homo sapiens) (UniProt P05129). Description: Inhibition of human PKCgamma at 1 uM using 3xChocktide-PKC as substrate in presence of 33P-ATP by ProQinase assay.
Assay [10] addresses Mitogen-activated protein kinase 12 (Homo sapiens) (UniProt P53778). Description: Inhibition of human P38gamma at 1 uM using RBER-IRStide as substrate in presence of 33P-ATP by ProQinase assay.
Assay [11] concerns the target High affinity nerve growth factor receptor (Homo sapiens) (UniProt P04629). Description: Inhibition of human TRKA at 1 uM using PolyEY as substrate in presence of 33P-ATP by ProQinase assay.
Assay [12] addresses Proto-oncogene tyrosine-protein kinase receptor Ret (Homo sapiens) (UniProt P07949). Description: Inhibition of human RET at 1 uM using polyEY as substrate in presence of 33P-ATP by ProQinase assay.
Assay [13] has as its target Protein kinase C alpha type (Homo sapiens) (UniProt P17252). Description: Inhibition of human PKCalpha at 1 uM using 3xChocktide-PKC as substrate in presence of 33P-ATP by ProQinase assay.
Assay [14] has as its target Serine/threonine-protein kinase PLK2 (Homo sapiens) (UniProt Q9NYY3). Description: Inhibition of human SNK at 1 uM using RBER-GSK3 as substrate in presence of 33P-ATP by ProQinase assay.
The target in assay [15] is Platelet-derived growth factor receptor beta (Homo sapiens) (UniProt P09619). Description: Inhibition of human PDGFRbeta at 1 uM using poly(Ala,Glu,Lys,Tyr) as substrate in presence of 33P-ATP by ProQinase assay.
Assay [16] has as its target Discoidin domain-containing receptor 2 (Homo sapiens) (UniProt Q16832). Description: Inhibition of human DDR2 at 1 uM using poly(Ala,Glu,Lys,Tyr) as substrate in presence of 33P-ATP by ProQinase assay.
In assay [17] the target is Ribosomal protein S6 kinase beta-1 (Homo sapiens) (UniProt P23443). Description: Inhibition of human S6K1 at 1 uM using RBER-GSK3 as substrate in presence of 33P-ATP by ProQinase assay.
Assay [18] concerns the target Glycogen synthase kinase-3 beta (Homo sapiens) (UniProt P49841). Description: Inhibition of human GSK3beta at 1 uM using RBER-CHKtide as substrate in presence of 33P-ATP by ProQinase assay.
Assay [19] has as its target Activin receptor type-1 (Homo sapiens) (UniProt Q04771). Description: Inhibition of human ACVR1 at 1 uM using RBER-GSK3 as substrate in presence of 33P-ATP by ProQinase assay.
Assay [20] deals with Choline kinase alpha (Homo sapiens) (UniProt P35790). Description: Inhibition of recombinant human N-terminal GST-tagged CHKalpha (1 to 457 residues) expressed in Escherichia coli at 1 uM using choline chloride as substrate incubated for 40 mins by ADP-Glo assay.
Assay [21] addresses Phosphatidylinositol 4-kinase beta (Homo sapiens, UniProt Q9UBF8). Description: Inhibition of PI4Kbeta (unknown origin) using D-myo-PtdIns as substrate incubated for 45 mins by ADP-Glo assay. A digest of the protocol: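 PI4Kα: 1 nM enzyme, 72 μM ATP, 25 μM PtdIns. PI4Kβ: 2 nM enzyme, 220 μM ATP, 50 μM PtdIns. Reactions ran 45 min at ambient temperature; ADP-Glo reagent was added for 40 min, then detection reagent for 30 min, then luminescence was read.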

The target of assay [22] is Phosphatidylinositol 4-phosphate 3-kinase C2 domain-containing subunit alpha (Homo sapiens, UniProt O00443). Description: Inhibition of human PIK3C2A using PIP2/PS as substrate by ADP-Glo assay.
Assay [23] relates to U2OS. Description: Inhibition of PI3K in human U2OS cells expressing FLAG-tagged SGK3 assessed as reduction in NDRG1 phosphorylation at T346 residues at 0.01 to 1 uM 1 hr by immunoblot analysis. The format is cell-based. The conditions noted are these: dose 0.01-1 µM. A digest of the protocol: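 Flp-In T-REx U2OS cells were grown in McCoy medium with 10% FBS. Expression of C-terminally FLAG-tagged full-length SGK3 was induced with 0.01 mg/ml doxycycline for 24 h. Cells were treated with inhibitor for 1 h and lysed in phosphatase-inhibitor buffer. Lysates were cleared at 16000 g for 10 min at 4°C, protein was measured by Bradford, and phosphorylation was read by immunoblot with ECL detection.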

Activity calls are given as the source filed them. The rule behind the calls is not given here. Where only a bound is given, the exact number is not on record here.

Proto-oncogene tyrosine-protein kinase receptor Ret (Homo sapiens), sequence (P07949 whole entry): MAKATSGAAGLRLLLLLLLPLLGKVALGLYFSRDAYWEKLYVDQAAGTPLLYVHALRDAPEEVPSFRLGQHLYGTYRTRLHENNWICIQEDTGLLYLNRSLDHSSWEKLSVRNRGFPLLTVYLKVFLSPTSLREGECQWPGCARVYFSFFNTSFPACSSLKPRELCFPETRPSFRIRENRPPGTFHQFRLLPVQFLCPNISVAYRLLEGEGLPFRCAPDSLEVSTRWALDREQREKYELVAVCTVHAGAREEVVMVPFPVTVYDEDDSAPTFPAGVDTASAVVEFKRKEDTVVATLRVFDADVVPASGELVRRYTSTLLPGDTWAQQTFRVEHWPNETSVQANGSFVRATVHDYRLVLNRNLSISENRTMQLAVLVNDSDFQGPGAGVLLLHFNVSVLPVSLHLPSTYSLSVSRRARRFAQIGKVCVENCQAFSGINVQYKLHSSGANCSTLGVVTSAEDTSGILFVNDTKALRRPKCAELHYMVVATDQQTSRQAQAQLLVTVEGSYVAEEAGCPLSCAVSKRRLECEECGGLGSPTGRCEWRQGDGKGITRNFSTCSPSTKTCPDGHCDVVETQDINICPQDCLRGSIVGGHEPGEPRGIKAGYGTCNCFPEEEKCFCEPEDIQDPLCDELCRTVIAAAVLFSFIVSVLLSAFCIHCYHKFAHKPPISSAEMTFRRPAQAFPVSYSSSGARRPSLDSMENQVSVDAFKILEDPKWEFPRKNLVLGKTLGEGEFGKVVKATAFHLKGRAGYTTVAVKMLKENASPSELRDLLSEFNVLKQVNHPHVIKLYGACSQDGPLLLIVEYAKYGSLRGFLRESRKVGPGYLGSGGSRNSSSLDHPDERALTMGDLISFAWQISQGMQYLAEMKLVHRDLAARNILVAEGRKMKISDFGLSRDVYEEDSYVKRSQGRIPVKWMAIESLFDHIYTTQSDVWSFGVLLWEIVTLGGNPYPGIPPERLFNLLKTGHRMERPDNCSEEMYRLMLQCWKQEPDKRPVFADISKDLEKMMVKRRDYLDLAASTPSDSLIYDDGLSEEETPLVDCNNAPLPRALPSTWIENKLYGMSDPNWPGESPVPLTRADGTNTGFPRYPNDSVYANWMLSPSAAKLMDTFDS
High affinity nerve growth factor receptor (Homo sapiens), sequence (P04629 33-796 limits assumed): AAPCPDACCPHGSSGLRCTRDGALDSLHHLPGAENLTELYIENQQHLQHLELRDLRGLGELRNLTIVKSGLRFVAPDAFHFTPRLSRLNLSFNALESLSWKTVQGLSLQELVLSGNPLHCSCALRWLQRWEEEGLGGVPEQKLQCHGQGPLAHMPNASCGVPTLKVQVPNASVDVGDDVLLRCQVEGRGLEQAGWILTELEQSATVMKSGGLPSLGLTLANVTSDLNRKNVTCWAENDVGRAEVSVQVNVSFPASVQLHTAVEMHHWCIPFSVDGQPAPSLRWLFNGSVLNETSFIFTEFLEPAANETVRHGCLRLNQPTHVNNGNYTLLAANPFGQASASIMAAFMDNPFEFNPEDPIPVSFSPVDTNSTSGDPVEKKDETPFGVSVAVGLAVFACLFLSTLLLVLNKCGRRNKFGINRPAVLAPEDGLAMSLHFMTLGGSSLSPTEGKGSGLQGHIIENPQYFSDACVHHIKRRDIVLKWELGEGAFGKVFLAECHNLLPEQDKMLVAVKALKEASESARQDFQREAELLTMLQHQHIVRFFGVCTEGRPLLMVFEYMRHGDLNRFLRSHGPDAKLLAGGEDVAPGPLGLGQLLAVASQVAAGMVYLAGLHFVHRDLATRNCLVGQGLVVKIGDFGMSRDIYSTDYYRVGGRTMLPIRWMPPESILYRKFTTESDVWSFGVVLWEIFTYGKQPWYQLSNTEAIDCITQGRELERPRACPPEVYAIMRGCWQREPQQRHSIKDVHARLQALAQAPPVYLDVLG
Serine/threonine-protein kinase TBK1 (Homo sapiens), sequence (Q9UHD2 whole entry, the tested form may be a part): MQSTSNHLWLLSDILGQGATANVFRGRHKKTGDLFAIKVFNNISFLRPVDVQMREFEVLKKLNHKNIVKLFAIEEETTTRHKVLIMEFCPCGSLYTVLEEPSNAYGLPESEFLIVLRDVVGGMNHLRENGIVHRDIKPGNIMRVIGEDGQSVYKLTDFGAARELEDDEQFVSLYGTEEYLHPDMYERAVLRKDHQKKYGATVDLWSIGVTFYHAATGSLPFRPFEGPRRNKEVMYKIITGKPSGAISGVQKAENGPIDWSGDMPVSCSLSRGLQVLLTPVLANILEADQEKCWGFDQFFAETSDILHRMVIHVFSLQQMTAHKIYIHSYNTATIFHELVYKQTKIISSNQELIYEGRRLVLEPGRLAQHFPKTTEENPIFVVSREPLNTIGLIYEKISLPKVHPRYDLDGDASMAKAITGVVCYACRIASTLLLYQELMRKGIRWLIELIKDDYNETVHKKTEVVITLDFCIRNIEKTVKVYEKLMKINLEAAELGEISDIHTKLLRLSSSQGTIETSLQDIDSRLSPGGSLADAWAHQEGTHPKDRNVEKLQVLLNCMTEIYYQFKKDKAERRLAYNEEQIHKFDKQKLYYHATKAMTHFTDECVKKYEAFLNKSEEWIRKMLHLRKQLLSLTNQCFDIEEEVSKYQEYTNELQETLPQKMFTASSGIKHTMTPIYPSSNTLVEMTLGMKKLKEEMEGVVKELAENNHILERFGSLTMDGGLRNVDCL
Mitogen-activated protein kinase 12 (Homo sapiens), sequence (P53778 whole entry): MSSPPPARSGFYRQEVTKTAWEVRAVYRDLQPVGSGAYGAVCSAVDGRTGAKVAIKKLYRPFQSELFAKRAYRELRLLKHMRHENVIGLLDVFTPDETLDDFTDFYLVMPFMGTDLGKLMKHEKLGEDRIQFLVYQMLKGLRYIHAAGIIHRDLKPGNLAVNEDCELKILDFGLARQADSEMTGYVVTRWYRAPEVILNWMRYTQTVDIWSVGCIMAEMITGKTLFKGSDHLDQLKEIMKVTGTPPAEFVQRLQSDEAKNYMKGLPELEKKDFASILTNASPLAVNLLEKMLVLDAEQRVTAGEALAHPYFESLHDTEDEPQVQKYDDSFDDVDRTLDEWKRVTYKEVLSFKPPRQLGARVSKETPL
Activin receptor type-1 (Homo sapiens), sequence (Q04771 whole entry, the tested form may be a part): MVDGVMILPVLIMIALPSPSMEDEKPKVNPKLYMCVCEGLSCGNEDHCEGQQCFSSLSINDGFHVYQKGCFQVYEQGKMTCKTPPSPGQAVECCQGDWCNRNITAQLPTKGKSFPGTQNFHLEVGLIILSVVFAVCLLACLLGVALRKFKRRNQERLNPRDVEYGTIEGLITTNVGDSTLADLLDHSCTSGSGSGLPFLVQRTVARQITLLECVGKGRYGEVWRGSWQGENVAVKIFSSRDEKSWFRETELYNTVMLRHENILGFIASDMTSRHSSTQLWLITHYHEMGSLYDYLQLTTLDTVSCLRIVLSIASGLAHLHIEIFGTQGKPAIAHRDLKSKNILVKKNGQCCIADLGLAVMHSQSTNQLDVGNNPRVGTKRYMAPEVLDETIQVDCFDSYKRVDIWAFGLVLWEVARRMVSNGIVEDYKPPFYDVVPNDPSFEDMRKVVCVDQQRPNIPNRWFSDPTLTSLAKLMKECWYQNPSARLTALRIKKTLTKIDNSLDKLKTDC

As to `CC(C)(O)CNc1ncc(-c2ccnc(Nc3ccnc(Cl)c3)n2)c(CC2CC2)n1`, the Activity is 125% in assay [1]; 113% in assay [2]; 111% in assay [3]; 111% in assay [4]; 106% in [5]; 96% in assay [6]. Moreover, the inhibition result in assay [7], in assay [8], in assay [9], in assay [10], in assay [11] and in assay [12] was “inactive” throughout. Also, the inhibition result in assay [13], in assay [14], in [15], in [16], in assay [17] and in [18] was “inactive” each time. Also, the inhibition entry in assay [19] and in [20] was “inactive” each time. For the same molecule, the IC50 in assay [21] is 1070 nM; in assay [22], > 10000 nM. Also, in assay [23], the inhibition entry is “Active”.
